Source: ChEMBL document CHEMBL1137342 (J Med Chem, 2006)

What was measured:
[1] = target: D(2) dopamine receptor (Rattus norvegicus) (UniProt P61169); test: Intrinsic activity at rat dopamine D2L receptor expressed in HEK293 cells assessed as inhibition of forskolin-stimulated cAMP production relative to dopamine; format: functional, cell-based
Outline: (§1)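 HEK293 cells stably expressing rat D2L, grown in DMEM with 5% fetal clone serum, 5% bovine calf serum and puromycin. Confluent monolayers were treated with ligands diluted in EBSS buffer (pH 7.4) with 5 µM forskolin and 500 µM IBMX. The reaction was stopped with 3% TCA. cAMP was measured in duplicate by [3H]cAMP competition with adrenal binding protein (2-3 h, 4 °C).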

[2] = target: D(1A) dopamine receptor (Sus scrofa, UniProt P50130); test: Displacement of [3H]SCH-23390 from dopamine D1-like receptor in porcine striata homogenate
[3] = target: D(1A) dopamine receptor (Homo sapiens, UniProt P21728); test: Activity at human dopamine D1 receptor expressed in HEK293 cells assessed as stimulation of cAMP production; format: functional, cell-based
[4] = target: T1, D(4) dopamine receptor (Homo sapiens, UniProt P21917); format: functional, cell-based, HEK293
T1 sequence (P21917 whole entry): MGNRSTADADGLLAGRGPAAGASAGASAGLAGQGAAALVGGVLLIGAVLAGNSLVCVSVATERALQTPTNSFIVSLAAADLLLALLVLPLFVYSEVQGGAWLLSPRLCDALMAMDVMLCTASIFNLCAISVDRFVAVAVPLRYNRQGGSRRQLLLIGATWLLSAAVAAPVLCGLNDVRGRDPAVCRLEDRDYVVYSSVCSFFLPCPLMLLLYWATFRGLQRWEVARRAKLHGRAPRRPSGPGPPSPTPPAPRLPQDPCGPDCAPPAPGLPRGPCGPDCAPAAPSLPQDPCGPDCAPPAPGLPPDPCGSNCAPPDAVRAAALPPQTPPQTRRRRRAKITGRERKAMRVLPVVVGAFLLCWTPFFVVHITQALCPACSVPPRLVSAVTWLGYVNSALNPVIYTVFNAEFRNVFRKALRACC

[5] = target: D(2) dopamine receptor (Rattus norvegicus, UniProt P61169); test: Activity at rat dopamine D2L receptor expressed in HEK293 cells assessed as inhibition of forskolin-stimulated cAMP production; format: functional, cell-based; outline: as §1
[6] = target: T2, Alpha-2C adrenergic receptor (Homo sapiens, UniProt P18825); test: Binding affinity to human cloned adrenergic alpha 2C receptor receptor
T2 sequence (P18825 whole entry): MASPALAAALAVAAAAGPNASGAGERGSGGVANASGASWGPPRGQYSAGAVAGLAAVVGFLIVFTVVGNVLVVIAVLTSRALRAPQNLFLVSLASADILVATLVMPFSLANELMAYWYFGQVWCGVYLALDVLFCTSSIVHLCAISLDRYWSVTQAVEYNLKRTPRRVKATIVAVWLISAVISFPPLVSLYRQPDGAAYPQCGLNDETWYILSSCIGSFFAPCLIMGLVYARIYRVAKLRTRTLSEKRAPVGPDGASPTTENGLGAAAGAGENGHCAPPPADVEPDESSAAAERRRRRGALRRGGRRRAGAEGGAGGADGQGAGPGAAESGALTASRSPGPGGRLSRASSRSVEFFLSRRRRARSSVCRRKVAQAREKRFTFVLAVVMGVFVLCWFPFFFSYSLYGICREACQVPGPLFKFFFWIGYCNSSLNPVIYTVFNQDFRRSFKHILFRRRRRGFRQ

[7] = target: D(1B) dopamine receptor (Homo sapiens, UniProt P21918); test: Binding affinity to human cloned dopamine D5 receptor
[8] = target: T1, D(4) dopamine receptor; test: Binding affinity to human cloned dopamine D4 receptor
[9] = target: T3, Alpha-2A adrenergic receptor (Homo sapiens, UniProt P08913); test: Binding affinity to human cloned adrenergic alpha 2A receptor
T3 sequence (P08913 whole entry): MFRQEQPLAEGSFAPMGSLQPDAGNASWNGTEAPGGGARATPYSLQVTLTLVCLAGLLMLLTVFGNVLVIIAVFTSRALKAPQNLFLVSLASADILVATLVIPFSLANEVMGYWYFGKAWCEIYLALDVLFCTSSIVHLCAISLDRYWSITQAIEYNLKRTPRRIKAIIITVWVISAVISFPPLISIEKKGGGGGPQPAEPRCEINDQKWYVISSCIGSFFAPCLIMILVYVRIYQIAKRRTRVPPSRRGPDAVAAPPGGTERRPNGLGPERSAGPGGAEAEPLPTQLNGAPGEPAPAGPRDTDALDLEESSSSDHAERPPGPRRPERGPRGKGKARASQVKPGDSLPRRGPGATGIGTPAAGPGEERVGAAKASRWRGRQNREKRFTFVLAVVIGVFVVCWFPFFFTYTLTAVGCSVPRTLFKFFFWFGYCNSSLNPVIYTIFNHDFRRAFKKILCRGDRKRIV

[10] = target: D(2) dopamine receptor (Homo sapiens, UniProt P14416); test: Binding affinity to human cloned dopamine D2 receptor
[11] = target: T4, Alpha-2B adrenergic receptor (Homo sapiens, UniProt P18089); test: Binding affinity to human cloned adrenergic alpha 2B receptor receptor
T4 sequence (P18089 whole entry): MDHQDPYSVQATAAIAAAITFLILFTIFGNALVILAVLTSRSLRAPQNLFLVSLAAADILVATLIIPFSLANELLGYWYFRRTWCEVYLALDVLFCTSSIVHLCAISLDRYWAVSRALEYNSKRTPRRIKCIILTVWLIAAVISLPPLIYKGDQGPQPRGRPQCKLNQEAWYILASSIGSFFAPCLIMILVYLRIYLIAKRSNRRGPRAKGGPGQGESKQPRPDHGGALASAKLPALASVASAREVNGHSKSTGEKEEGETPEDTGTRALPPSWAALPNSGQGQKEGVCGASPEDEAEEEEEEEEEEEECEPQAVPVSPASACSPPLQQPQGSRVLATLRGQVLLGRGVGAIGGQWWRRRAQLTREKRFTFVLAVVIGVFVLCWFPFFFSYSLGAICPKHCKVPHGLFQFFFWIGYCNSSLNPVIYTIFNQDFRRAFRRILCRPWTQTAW

[12] = target: D(3) dopamine receptor (Homo sapiens, UniProt P35462); test: Binding affinity to human cloned dopamine D3 receptor
D(3) dopamine receptor, sequence (P35462 whole entry): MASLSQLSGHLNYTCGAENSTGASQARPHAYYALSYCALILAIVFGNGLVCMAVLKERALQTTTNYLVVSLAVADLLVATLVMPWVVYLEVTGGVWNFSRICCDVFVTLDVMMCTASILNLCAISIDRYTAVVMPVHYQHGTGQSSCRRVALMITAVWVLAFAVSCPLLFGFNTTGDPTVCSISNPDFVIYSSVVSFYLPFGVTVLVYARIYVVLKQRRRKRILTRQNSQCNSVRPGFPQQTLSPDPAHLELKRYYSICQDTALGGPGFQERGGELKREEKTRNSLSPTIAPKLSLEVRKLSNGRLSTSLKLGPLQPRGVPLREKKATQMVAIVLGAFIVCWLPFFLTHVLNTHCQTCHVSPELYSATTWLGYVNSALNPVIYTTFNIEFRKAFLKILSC

D(2) dopamine receptor (Rattus norvegicus, UniProt P61169), sequence (P61169 whole entry): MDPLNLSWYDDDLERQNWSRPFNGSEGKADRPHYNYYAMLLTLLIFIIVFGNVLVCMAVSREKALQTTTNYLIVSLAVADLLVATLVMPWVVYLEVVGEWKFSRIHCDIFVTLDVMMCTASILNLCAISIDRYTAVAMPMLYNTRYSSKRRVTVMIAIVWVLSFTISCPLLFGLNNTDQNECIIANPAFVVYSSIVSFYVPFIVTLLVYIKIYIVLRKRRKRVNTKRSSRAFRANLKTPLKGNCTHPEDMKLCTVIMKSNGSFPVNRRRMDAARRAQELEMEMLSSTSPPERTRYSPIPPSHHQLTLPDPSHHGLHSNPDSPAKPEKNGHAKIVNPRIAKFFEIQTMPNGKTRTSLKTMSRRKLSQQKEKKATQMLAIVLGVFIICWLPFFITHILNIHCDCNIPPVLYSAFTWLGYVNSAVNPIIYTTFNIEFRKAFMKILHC
D(2) dopamine receptor (Rattus norvegicus), sequence (P61169 whole entry): as above
D(1A) dopamine receptor (Homo sapiens, UniProt P21728), sequence (P21728 whole entry): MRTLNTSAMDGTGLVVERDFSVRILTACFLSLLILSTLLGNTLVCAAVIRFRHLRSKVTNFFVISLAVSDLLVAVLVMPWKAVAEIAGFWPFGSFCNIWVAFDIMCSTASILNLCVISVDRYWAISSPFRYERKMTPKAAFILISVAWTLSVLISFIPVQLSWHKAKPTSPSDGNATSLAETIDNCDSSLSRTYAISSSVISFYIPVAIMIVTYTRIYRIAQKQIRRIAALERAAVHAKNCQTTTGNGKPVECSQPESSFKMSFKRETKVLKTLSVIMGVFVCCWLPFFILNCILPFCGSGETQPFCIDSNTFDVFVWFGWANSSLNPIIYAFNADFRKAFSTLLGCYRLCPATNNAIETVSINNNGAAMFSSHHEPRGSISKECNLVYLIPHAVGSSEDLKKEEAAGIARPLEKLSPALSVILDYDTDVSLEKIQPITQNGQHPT
D(1A) dopamine receptor (Sus scrofa, UniProt P50130), sequence (P50130 whole entry): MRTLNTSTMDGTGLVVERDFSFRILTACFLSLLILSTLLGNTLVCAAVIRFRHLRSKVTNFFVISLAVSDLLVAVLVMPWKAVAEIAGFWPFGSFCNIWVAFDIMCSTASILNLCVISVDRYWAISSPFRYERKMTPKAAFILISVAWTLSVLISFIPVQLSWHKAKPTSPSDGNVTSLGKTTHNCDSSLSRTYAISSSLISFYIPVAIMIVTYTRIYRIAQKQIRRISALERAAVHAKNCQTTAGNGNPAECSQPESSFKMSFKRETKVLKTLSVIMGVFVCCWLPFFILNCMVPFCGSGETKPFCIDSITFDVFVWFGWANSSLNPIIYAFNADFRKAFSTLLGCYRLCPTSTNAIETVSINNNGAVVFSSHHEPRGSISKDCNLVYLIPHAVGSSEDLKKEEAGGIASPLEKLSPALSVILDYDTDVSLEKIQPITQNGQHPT
D(2) dopamine receptor (Homo sapiens, UniProt P14416), sequence (P14416 whole entry): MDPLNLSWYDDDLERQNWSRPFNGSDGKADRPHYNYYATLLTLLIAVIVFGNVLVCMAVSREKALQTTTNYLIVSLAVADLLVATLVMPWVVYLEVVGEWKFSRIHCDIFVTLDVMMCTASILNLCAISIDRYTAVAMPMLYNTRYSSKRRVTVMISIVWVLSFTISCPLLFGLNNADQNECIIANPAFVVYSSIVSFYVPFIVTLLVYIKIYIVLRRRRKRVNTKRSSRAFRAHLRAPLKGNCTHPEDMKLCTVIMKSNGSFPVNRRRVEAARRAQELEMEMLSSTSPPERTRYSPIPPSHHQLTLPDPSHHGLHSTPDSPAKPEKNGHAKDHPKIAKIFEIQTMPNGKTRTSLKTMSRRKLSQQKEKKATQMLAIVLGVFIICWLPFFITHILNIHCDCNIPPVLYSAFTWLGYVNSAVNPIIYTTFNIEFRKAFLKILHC
D(1B) dopamine receptor, sequence (P21918 whole entry): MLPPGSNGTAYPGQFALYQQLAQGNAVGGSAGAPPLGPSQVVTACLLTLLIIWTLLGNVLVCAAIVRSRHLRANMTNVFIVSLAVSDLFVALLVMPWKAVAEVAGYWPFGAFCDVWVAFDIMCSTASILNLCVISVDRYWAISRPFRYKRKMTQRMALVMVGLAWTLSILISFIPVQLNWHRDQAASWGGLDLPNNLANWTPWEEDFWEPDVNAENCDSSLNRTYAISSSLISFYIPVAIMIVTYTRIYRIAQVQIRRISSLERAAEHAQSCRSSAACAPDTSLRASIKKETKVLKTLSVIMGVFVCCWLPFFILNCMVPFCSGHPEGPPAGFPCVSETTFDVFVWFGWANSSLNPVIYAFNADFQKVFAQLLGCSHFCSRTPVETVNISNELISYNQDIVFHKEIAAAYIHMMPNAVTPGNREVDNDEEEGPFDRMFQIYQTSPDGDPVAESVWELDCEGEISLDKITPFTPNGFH

SMILES | Intrinsic activity [1] | EC50 [4] | EC50 [5] | other results
CCCN1CCC[C@@H]2Cc3n[nH]cc3C[C@H]21 | 95% | – | – | –
NCCc1ccc(O)c(O)c1 | 100% | – | – | –
Oc1cc2c(cc1O)[C@H]1c3ccccc3CN[C@@H]1CC2 | 70% | – | – | –
CCCN1Cc2ccccc2C2c3cc(O)c(O)cc3OCC21 (racemic) | 92% | 21 nM | 1.6 µM | Ki [2]: 330 nM; EC50 [3]: 1100 nM
Oc1cc2c(cc1O)C1c3ccccc3CNC1CO2 (racemic) [DOXANTHRINE] | – | 110 nM | > 10 µM | Ki [6]: 2 nM; Ki [7]: 7 nM; Ki [8]: 90 nM; Ki [9]: 180 nM; Ki [10]: 1910 nM; Ki [11]: 10 nM; Ki [12]: 390 nM
Oc1cc2c(cc1O)[C@@H]1c3ccccc3CN[C@H]1CO2 (single isomer, unassigned) | – | 230 nM | > 10 µM | –
Oc1cc2c(cc1O)[C@H]1c3ccccc3CN[C@@H]1CO2 (single isomer, unassigned) | – | 95 nM | > 10 µM | –
